Hits are enriched below; roughly 0.89% of the tested compounds scored in any of these assays.
NTR1 ag = agonists of human neurotensin receptor NTR1; NTR1-U2OS beta-arrestin-GFP spot imaging, agonist mode; P30989; 0.17% of 330,000 active; activation, % at 20 µM;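 active = activation at or above 40% of the spot to cytoplasm intensity ratio, with at least 20 cells analyzed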
Arr AP2 block = blocks beta-arrestin peptide binding to AP2 adaptin | FITC-arrestin peptide / GST-AP2 beads, flow cytometry; AP2 beta2 appendage carries R879A mutation | inhibition, % at 10 µM | 0.31% of 340,000 active;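 active = inhibition above a set limit, near 3 SD of compounds lacking own fluorescence, cut at about 54% in these data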
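System: GST-AP2 R879A glutathione beads; medium: PBS, Tween 20 0.05%, BSA 0.1%; reagent: fluorescein-tagged arrestin peptide at 50 nM final; schedule: pre-incubation 12 min, peptide binding 1 h, room temperature; detection: flow cytometry, FL1 (488/535 nm); read-out: inhibition as reduced fluorescein signal on beads, percent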
T cell HTS = T cell immune modulators affecting CD8 T cell-vesicle binding; 0.068% of 330,000 active; AID 2052; response (vesicle binding), % at 7 µM; 2C CD8+ T cell-vesicle binding, flow cytometry; active compounds read low;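 active = response, share of CD8 T cells binding vesicles, and their 90th percentile fluorescence all below set limits, cut at about 80% in these data, passing the limit was not always enough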;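 also: values below 100% mean blocked vesicle binding to the CD8+ T cells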
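Assay system: 2C TCR transgenic mouse naive CD8+ T cells, MACS-purified | Read-out: CD8+ gate FL2 mean fluorescence as % of same-row positive control | Signal: High-throughput flow cytometry with anti-B7-1 and anti-CD8 staining | Timing: Binding step 1.5 h, 37 °C, antibody labelling 20 min, ice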
V-ATPase pHluor = alters yeast V-ATPase proton transport; 0.37% of 350,000 active; response, % at 10 µM; S. cerevisiae, pHLuorin cytosolic pH fluorescence; in the data active = response mostly above about 7.3%, no sharp cut-off; inactive = mostly below about 5.4%; also: actives read high
Xi reactivation = reactivates the inactive X chromosome in mouse fibroblasts | XiGFP mouse fibroblasts, % GFP-positive cells imaging, 3 d; cells co-treated with 5-aza-dC sensitizer; scaled so ellipticine positive control = 100% | 0.055% of 360,000 active | activation, % at 7.58 µM;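 active = mean normalized replicate activation at least 10% and every replicate at or above 10%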
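Material: XiGFP fibroblasts, SV40-immortalized. Buffer or medium: DMEM plus 5-aza-dC sensitizer. Compound: single concentration per compound, delivered by pin transfer. Times: 3 days compound exposure. Controls: ellipticine 6 µM.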
beta cell repl = MIN6 beta-cell proliferation induction | MIN6 cells proliferation, ATPlite luminescence, 48 h; cells starved in 0.2% serum; 100% = growth in 10% serum | proliferation, % at 10 µM | 0.29% of 330,000 active;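 active = compounds whose signal lies at least 3.5 SD above the mean of all wells on their plate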
Arr-AP2 CP1 = human beta-arrestin and AP2 interaction inhibition, cherry pick | shares compounds with Arr AP2 block | GST-AP2 beads, FITC arrestin peptide binding, flow cytometry; GST-fused beta2-adaptin appendage, R879A mutant | inhibition, % at 10 µM | 2% of 1,300 active;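 active = inhibition above a set limit, roughly 3 SD of non-fluorescent compound noise, cut at about 38% in these data; inactive = inhibition at or below that limit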;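 also: loss of bead fluorescence from 50 nM FITC arrestin peptide bound to appendage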
Target sequence (P63010 whole entry, looked up, the tested form may be a part, one chain of several): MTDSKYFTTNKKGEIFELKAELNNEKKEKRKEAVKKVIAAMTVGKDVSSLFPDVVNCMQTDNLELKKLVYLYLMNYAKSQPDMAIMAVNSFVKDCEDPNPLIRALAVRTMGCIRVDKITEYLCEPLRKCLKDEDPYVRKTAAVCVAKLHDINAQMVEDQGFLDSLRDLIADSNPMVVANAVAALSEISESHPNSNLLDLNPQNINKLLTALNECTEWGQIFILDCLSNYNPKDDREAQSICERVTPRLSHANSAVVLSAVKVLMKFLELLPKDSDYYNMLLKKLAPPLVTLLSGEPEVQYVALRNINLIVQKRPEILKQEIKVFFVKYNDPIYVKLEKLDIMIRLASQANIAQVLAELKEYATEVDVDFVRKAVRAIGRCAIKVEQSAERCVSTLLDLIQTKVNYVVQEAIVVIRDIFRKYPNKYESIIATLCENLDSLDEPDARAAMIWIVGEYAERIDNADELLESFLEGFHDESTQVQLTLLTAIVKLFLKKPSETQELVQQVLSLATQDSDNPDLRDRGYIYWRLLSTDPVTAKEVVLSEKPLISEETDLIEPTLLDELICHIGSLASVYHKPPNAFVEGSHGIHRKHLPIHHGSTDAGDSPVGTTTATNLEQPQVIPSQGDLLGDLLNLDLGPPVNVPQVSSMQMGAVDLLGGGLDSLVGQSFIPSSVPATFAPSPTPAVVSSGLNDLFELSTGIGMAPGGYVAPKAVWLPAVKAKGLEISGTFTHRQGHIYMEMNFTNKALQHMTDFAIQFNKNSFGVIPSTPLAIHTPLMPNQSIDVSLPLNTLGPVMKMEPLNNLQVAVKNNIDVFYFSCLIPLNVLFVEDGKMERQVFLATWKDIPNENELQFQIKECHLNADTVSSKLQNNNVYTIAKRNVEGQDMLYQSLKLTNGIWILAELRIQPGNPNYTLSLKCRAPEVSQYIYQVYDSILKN
GST GSH counter = disrupts GST binding to glutathione beads, arrestin-AP2 artifact; inhibition, % at 10 µM; shares compounds with Arr AP2 block; GST-fluorescein binding to GSH beads, fluorescence, counter-screen; 2% of 1,300 active;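 active = inhibition above 50%, about 3 SD of the inhibition seen with non-fluorescent compounds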;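 also: fluorescein maleimide labelled GST captured on 4 micron glutathione beads; higher means more loss of bead fluorescence from quenching or blocked binding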
Numbers stand for hits; 0 = inactive; - = no result given.

SMILES | NTR1 ag | Arr AP2 block | T cell HTS | V-ATPase pHluor | Xi reactivation | beta cell repl | Arr-AP2 CP1 | GST GSH counter
COc1ccc(NC(=O)c2ccc(S(=O)(=O)C(F)F)cc2)c(OC)c1 | 0 | 60 | 0 | 0 | 0 | 0 | 0 | 0
CCOC(=O)C1CCN(c2cc3c(cc2NC(=O)c2ccc(OC)c(OC)c2)n(C)c(=O)n3C)CC1 | 0 | 0 | 0 | 0 | 0 | 0 | 0 | 0
O=C(Nc1ccccc1)N1CC(=O)N2[C@H](CO)[C@H](c3ccc(C#CC4CCCC4)cc3)[C@@H]2C1 | - | - | - | - | 0 | - | - | -
O=C1NC(=O)C(Cc2ccccc2)(c2ccccc2)N1 (centres undefined) | - | 0 | - | 0 | 0 | - | - | -
COc1ccc(NC(=O)Nc2cnccn2)cc1 | 0 | 0 | 0 | 0 | 0 | 0 | 0 | 0
O=C(Cn1nc(Cl)nc1Cl)c1ccccc1 | 0 | 55 | 0 | 0 | 0 | 0 | 0 | 0
C[C@@H]1CN([C@H](C)CO)C(=O)c2cc(NC(=O)c3ccncc3)ccc2O[C@@H](C)CCCCO[C@H]1CN(C)S(=O)(=O)c1cccs1 | - | - | - | - | 0 | - | - | -
CCN(CC(=O)Nc1ccc(NC(C)=O)cc1)C(=O)CCCSc1nc2ccccc2[nH]1 | 0 | 66.5 | 0 | 0 | 0 | 0 | 0 | 0
CCN(CC)S(=O)(=O)c1ccc(C(=O)Nc2ccc(Cc3ccncc3)cc2)cc1 | 0 | 56 | 0 | 0 | 0 | 0 | 0 | 0
CCn1c(=O)n(CC)c2cc(N3CCCC3)c(NC(=O)c3ccccc3F)cc21 | 0 | 0 | 0 | 0 | 0 | 0 | 0 | 0
Cc1ccccc1S(=O)(=O)NCC[C@@H]1CC[C@@H](NC(=O)C2CCCCC2)[C@@H](CO)O1 | - | - | - | - | 0 | - | - | -
COc1ccc(N/C=C2/Sc3ccccc3NC2=O)cc1 | 0 | 0 | 0 | 0 | 0 | 0 | - | -
COc1ccccc1Nc1nc2c(C)cccc2cc1C#N | 0 | 57 | 0 | 0 | - | 0 | 0 | 0
C[C@H](CO)N1C[C@H](C)[C@@H](CN(C)S(=O)(=O)c2ccc(F)cc2)Oc2c(NS(=O)(=O)c3cn(C)cn3)cccc2C1=O | - | - | - | - | 0 | - | - | -
CN(C)C1(CNC(=O)c2cccc(S(=O)(=O)Nc3ccc(Br)cc3)c2)CCCCC1 | 0 | 0 | 0 | 0 | 0 | 0 | 0 | 0
O=C(CCn1nc(-c2ccc(Cl)cc2)ccc1=O)NCc1ccccn1 | 0 | 79.0 | 0 | 0 | - | 0 | 0 | 0
COc1ccc2c3c([nH]c2c1)[C@H](CO)N(CC1CC1)CC31CCN(C(=O)c2ccccc2F)CC1 | - | - | - | - | 0 | - | - | -
COc1ccc(Br)cc1C(=O)Nc1ccccc1N1CCCC1 | 0 | 0 | 0 | 0 | 0 | 0 | - | -
CO[C@H]1CN(C)C(=O)c2cc(NC(=O)Nc3ccccc3)ccc2OC[C@@H](C)N(C(=O)CC2CC2)C[C@H]1C | - | - | - | - | 0 | - | - | -
O=C(C1CCCC1)N1C[C@H]2[C@@H](c3ccccc31)[C@H](CO)N2C(=O)Nc1cccc(F)c1 | - | - | - | - | 0 | - | - | -
CO[C@H]1CN(C)C(=O)c2ccc(NC(=O)c3nc4ccccc4s3)cc2OC[C@H](C)N(Cc2cncnc2)C[C@@H]1C | - | - | - | - | 0 | - | - | -
CCSCc1nnc(SCC(=O)Nc2cccc(SC)c2)n1C | 0 | 99 | 0 | 0 | - | 0 | 0 | 0
C[C@@H]1CN([C@@H](C)CO)C(=O)c2cc(NC(=O)CCC(F)(F)F)ccc2O[C@@H](C)CCCCO[C@@H]1CN(C)C(=O)CCC(F)(F)F | - | - | - | - | 0 | - | - | -
O=C1N[C@H](c2ccccc2)COCc2cnnn2CC[C@@H]1Cc1ccc(-c2ccccc2)cc1 | - | - | - | - | 0 | - | - | -
CC(C)c1nc2sc3c(NCc4ccco4)ncnc3c2c2c1COC(C)(C)C2 | 0 | 101 | 0 | 0 | - | 0 | 0 | 0
SMILES | NTR1 ag | Arr AP2 block | T cell HTS | V-ATPase pHluor | Xi reactivation | beta cell repl | Arr-AP2 CP1 | GST GSH counter
CCc1ccc(N(CC(=O)NC2CCCC2)C(=O)CCC(=O)Nc2ccccn2)cc1 | 0 | 0 | 0 | 0 | 0 | 0 | - | -
Cc1nnc(SCc2nc3ccccc3s2)n1N | 0 | 0 | 0 | 0 | 0 | 0 | - | -
CCOC(=O)C1=C(COC(=O)COc2ccc(C(=O)CC)cc2)NC(=O)NC1C (centres undefined) | 0 | 0 | 0 | 0 | 0 | 0 | 0 | 0
CCSCc1nnc(SCC(=O)Nc2cccc(C(C)=O)c2)n1C | 0 | 0 | 0 | 0 | 0 | 0 | - | -
Nc1ncn(C2O[C@H](CO)[C@@H](O)[C@H]2O)c(=O)n1 (some centres undefined) | 0 | - | 0 | - | - | 0 | - | -
Cc1cc(NC(=O)CCC(=O)N(C2CC2)C(C(=O)NC(C)(C)C)c2ccccc2Cl)no1 (centres undefined) | 0 | 0 | 0 | 0 | 0 | 0 | - | -
Cc1nc2ccc(NC(=S)NC3CCCCC3)cc2nc1C | 0 | 55 | 0 | 0 | 0 | 0 | 0 | 0
Cc1ccc(NC(=O)CC(=O)c2ccccc2)cc1C | 0 | 0 | 0 | 0 | 0 | 0 | 0 | 0
Cc1ccc(S(=O)(=O)N(C)C[C@H]2OCCCC[C@@H](C)Oc3ccc(NC(=O)CCC(F)(F)F)cc3C(=O)N([C@H](C)CO)C[C@@H]2C)cc1 | - | - | - | - | 0 | - | - | -
Cc1ccc(SCC(=O)NC(=O)NC2CCCC2)c(C)c1 | 0 | 64 | - | 0 | 0 | 0 | 0 | 0
CN(CCOc1ccc(-c2ccn(S(=O)(=O)c3c(Cl)cccc3Cl)n2)cc1)c1ccccn1 | 0 | 0 | 0 | 0 | - | 0 | - | -
CC(=O)Nc1c(C)nn(-c2ccc([N+](=O)[O-])cc2)c1C | 0 | 54 | 0 | 0 | 0 | 0 | 0 | 0
O=C(O)C1OC(C(=O)O)C(C(=O)O)C1C(=O)O (centres undefined) | - | 58 | - | 0 | 0 | - | 0 | 0
COc1cc(C(=O)OCC(=O)Nc2nnc(-c3ccccc3)o2)cc(OC)c1OC | 0 | 55.0 | 0 | 0 | 0 | 0 | 0 | 0
CC12CCC(=O)N1C(C(=O)Nc1ccc(Cl)c(Cl)c1)CS2 (centres undefined) | 0 | 0 | 0 | 0 | 0 | 0 | - | -
CCc1ccccc1NC(=O)Nc1cccn(Cc2ccc(F)cc2)c1=O | 0 | 58 | 0 | 0 | 0 | 0 | 0 | 0
COCCN1C(=O)/C(=C/c2ccc(N3CCCC3)cc2C)SC1=S | 0 | 103.0 | 0 | 0 | 0 | 0 | 0 | 0
COc1ccc(NC(=O)CCCC(=O)c2ccccc2)cc1OC | 0 | 61 | 0 | 0 | 0 | 0 | 0 | 0
COc1ccc(NC(=O)N(C)C[C@@H]2Oc3ccc(NC(=O)CCCCCC(=O)Nc4ccccc4N)cc3C(=O)N([C@H](C)CO)C[C@@H]2C)cc1 | - | - | - | - | 0 | - | - | -
CC(C)C#Cc1ccc2c(c1)O[C@@H](CN(C)Cc1ccncc1)[C@H](C)CN([C@@H](C)CO)S2(=O)=O | - | - | - | - | 0 | - | - | -
